Compound activity deposited in PubChem by several laboratories.
Pf gametocyte: kills late stage P. falciparum gametocytes; P. falciparum stage V gametocytes, ATP luminescence, 24 h; inhibition, % at 10.9 µM; hit rate 0.065% among 150,000; AID 743093;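 active = inhibition above the mean plus 3 SD of compounds within the control limits, set per campaign, cut at about 38% in these data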
MT stabilizer: microtubule stabilization, imaging screen; HeLa tubulin immunostaining HCS, 24 h; share of cells brighter than vehicle mean+2SD; % tubulin-high responders, % at 10 µM; hit rate 0.83% among 200,000; AID 2205;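 active = plate Z-score above 3 for both tubulin-high and condensed-nucleus cell shares, with cell loss under 80%, at 10 µM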;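 also: anti alpha tubulin signal scored within the nucleus-defined area of each cell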
WT yeast gro inh: growth inhibition of WT yeast, mitochondrial fusion screen. hit rate 2.1% among 190,000. AID 1362. inhibition, % at 10 µM. mitochondrial fusion phenotypic screen, WT strain; in the data active = inhibition above about 58%; tested in S. cerevisiae
Cl transport mod: KCC2 (human) Cl- transport modulation; KCC2 cells, thallium flux FluoZin-2 fluorescence; B-score of Tl+ flux slope (higher = more flux/activation; lower = inhibition) at 10 µM; hit rate 2.2% among 190,000; AID 1456;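 active = thallium flux slope and its plate-corrected score both differing from the plate sample mean at a set confidence after two filtering rounds, in either direction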;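 also: slope of fluorescence scaled to starting intensity during 10 to 20 s after thallium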
Target sequence (Q9H2X9 whole entry, looked up): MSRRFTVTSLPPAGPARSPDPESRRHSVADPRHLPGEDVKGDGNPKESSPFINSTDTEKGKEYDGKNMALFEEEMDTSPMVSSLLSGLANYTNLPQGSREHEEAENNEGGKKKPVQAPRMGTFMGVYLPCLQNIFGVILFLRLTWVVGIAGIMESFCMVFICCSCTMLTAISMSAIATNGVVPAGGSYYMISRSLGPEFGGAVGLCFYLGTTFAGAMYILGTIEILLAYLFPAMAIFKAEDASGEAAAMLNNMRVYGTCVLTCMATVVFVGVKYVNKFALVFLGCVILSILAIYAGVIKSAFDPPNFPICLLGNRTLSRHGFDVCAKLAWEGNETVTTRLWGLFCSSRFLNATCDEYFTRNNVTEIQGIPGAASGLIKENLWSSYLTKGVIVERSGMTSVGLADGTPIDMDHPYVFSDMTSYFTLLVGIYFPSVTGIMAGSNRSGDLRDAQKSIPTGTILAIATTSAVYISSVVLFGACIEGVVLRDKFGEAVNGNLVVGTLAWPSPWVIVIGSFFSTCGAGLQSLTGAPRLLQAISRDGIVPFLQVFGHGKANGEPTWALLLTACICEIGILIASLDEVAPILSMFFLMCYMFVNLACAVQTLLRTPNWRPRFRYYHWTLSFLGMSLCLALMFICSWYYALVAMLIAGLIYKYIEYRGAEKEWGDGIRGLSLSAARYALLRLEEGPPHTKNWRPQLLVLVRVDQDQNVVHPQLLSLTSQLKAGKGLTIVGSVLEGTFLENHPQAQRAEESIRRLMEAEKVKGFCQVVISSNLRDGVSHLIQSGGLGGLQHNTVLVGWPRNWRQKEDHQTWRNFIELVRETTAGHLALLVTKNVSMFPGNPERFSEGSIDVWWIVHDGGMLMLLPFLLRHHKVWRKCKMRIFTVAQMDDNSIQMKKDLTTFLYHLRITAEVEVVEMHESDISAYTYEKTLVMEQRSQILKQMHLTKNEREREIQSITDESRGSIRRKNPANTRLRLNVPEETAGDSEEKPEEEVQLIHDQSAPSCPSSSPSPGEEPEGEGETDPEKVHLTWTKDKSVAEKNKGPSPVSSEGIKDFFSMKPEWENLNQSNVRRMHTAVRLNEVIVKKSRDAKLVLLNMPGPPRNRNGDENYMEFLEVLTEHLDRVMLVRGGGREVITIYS
bCat nuc transl: beta-catenin nuclear translocation modulation; HeLa beta-catenin nuclear translocation, immunofluorescence imaging; nuclear translocation activity, % at 5 µM; hit rate 0.3% among 190,000; AID 1665;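 active = nuclear translocation activity above 50% at 5 µM, with a well cell count of 50 or more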;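 also: per-cell ratio of nuclear to cytoplasmic median beta-catenin stain intensity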
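assay system = human HeLa cells, endogenous beta-catenin | times = compound treatment 24 h, 37°C, 5% CO2 | detection = Anti-beta-catenin immunofluorescence on PFA-fixed, Triton-permeabilized cells, DAPI nuclei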
Each line names hits and unclear results; the compound was inactive in the other large screens. Only some compounds are listed: those with a hit (about 4% of all), similar ones and a draw of the others.

CC(=O)Nc1cc([N+](=O)[O-])ccc1N1CCOCC1	none
O=C(/C=C/c1cn(-c2ccccc2)nc1-c1cccnc1)N1CCCC1	none
CCOc1ccc(Nc2nc(Cc3nnc(SCC(=O)NCc4ccco4)n3CC)cs2)cc1	bCat nuc transl 148.0 (no result: Pf gametocyte)
Cc1ccc(N2CC(=O)N(NC(=O)c3sc4nc(C)cc(C)c4c3N)CC2=O)cc1	none (no result: MT stabilizer, WT yeast gro inh)
CCN(C(=O)COC(=O)CNC(=O)c1ccc2ccccc2c1)C1CCS(=O)(=O)C1 (stereo unspecified)	none (no result: Pf gametocyte)
C[n+]1cccc2c(Br)ccc([O-])c21	none (no result: MT stabilizer, WT yeast gro inh)
O=C(/C=C/c1cn(-c2ccccc2)nc1-c1cccnc1)c1ccco1	MT stabilizer 12
COc1ccc2[nH]c(=O)c(CN(Cc3cccnc3)C(=S)NCC3CCCO3)cc2c1 (stereo unspecified)	none (no result: Pf gametocyte)
CSC1=NC(C(Cl)(Cl)Cl)N=C(c2ccccc2)N1 (stereo unspecified)	MT stabilizer 15, bCat nuc transl 75
CCOC(=O)Cc1nc(-c2ccc(Cl)cc2)n[nH]1	none
CCC(CO)Oc1cc(NCc2ccccc2Cl)c2ncn(C(C)C)c2c1 (stereo unspecified)	none (no result: MT stabilizer, WT yeast gro inh, Cl transport mod, bCat nuc transl)
Cc1ccc(OCC(=O)NC(=S)Nc2cccc(C)n2)cc1	Cl transport mod 8.4
O=c1cc(/C=C/c2c(F)cccc2Cl)[nH]c2ccccc12	none
C/C(CC1CC2=C(CC1(C)C)C(C)(C)CCC2)=N\NC(N)=S (stereo unspecified)	WT yeast gro inh 76.0 (no result: Pf gametocyte, bCat nuc transl)
CCNc1nc(NCC)n2c(SCC(=O)N(CC)C3CCCCC3)nnc2n1	none
CCOC(=O)c1c(NC(=O)C2CCN(S(=O)(=O)c3cccs3)CC2)sc(C)c1C	WT yeast gro inh 75
CCC1CCCCN1C(=O)CCc1nnc(Cc2cc(OC)ccc2OC)o1 (stereo unspecified)	none (no result: MT stabilizer, WT yeast gro inh)
COc1ccc(C(=O)/C=C/c2ccccc2)c(O)c1	none (no result: Pf gametocyte)
CC(C)c1ccc(NC(=O)c2sccc2-n2cccc2)cc1	WT yeast gro inh 67
Cc1cc(C)c2[nH]c(=S)cc(C)c2c1	Cl transport mod 31
NC(N)=N/N=C/c1ccccc1	none (no result: Pf gametocyte, bCat nuc transl)
Cc1nc(C)c(-c2csc(Nc3ccc(F)cc3)n2)s1	WT yeast gro inh 73
O=C(CCC(=O)Nc1ccc(F)cc1)N/N=C/c1c[nH]c2ccccc12	none
O=C(Cn1cnc2ccccc2c1=O)NCCC(=O)Nc1ccc2c(c1)OCO2	none (no result: Cl transport mod)
CC(C)(C)n1ncc2c(=O)n(CC(=O)NCc3ccccc3)cnc21	MT stabilizer 32 (no result: Pf gametocyte)
Cc1c(N=NC2=C(O)CCCC2=O)c(=O)n(-c2ccccc2)n1C	none
O=C(Nc1nc2ccc(S(=O)(=O)N3CCCC3)cc2s1)C1CCCCC1	MT stabilizer 34
CCCOP(=O)(OCCC)C(Nc1ccc(C(C)C)cc1)c1ccc([N+](=O)[O-])cc1 (stereo unspecified)	WT yeast gro inh 73.7 (no result: Pf gametocyte)
Fc1cccc2sc(Nc3nc4cc5c(cc4s3)OCO5)nc12	Cl transport mod 23
COc1ccc(/C=N/NC(=O)c2ccn[nH]2)cc1COc1ccc(Cl)cc1Cl	WT yeast gro inh 73 (no result: Pf gametocyte, Cl transport mod)
COc1ccc(NC(=O)c2nc(C)c(C3(C)CC(c4cccnc4)=NO3)s2)cc1 (stereo unspecified)	bCat nuc transl 75.9 (no result: Pf gametocyte, MT stabilizer, WT yeast gro inh)
Cc1nc(NC(=O)c2ccccc2)sc1-c1csc(Nc2cccc(F)c2)n1	WT yeast gro inh 80 (no result: Pf gametocyte, bCat nuc transl)
O=C(N/N=C/c1ccco1)c1ccncc1	none
Cc1nc2scc(-c3ccc(C(C)C)cc3)c2c(=O)n1N	none
C/C(=N\NC(=O)c1ccc(NS(=O)(=O)c2cccs2)cc1)c1cccs1	none
Cc1ccc(SCC(=O)O/N=C(\N)c2cccc([N+](=O)[O-])c2)cc1	WT yeast gro inh 59 (no result: Pf gametocyte, Cl transport mod)
CCC(=C(c1ccc(OC)cc1)c1ccc(OC)cc1)c1cn(CC(O)CN(CCO)CCO)c2ccccc12 (stereo unspecified)	WT yeast gro inh 98
O=C(CNc1ccccc1)N/N=C/c1c[nH]c2ccccc12	MT stabilizer 16
Cc1cc(C)c(OCC(=O)Nc2nnc(-c3ccco3)o2)c(C)c1	WT yeast gro inh 59
Cc1cc(N/C(=N\S(=O)(=O)c2ccc(F)cc2F)c2ccccc2)no1	none
CCC(=O)C1=C(O)C(c2cccc(Oc3ccccc3)c2)CCC1=O (stereo unspecified)	WT yeast gro inh 63
CCOC(=O)C1=NN(c2ccccc2)C2=NC(C)=C(C(=O)OC)C(c3ccc(C)cc3)N12 (stereo unspecified)	WT yeast gro inh 70 (no result: Pf gametocyte)
CCC(CC)C(=O)c1c[nH]c(C(=O)NCCCN2CCOCC2)c1	WT yeast gro inh 82
COc1ccc(NC(=O)c2cc([N+](=O)[O-])ccc2O)cc1	Cl transport mod -3.3
CC1(OC(=O)CCc2ccccc2)C(=O)C=C2C=C(c3ccc(C#N)cc3)N(Cc3ccccc3)C=C2C1=O (stereo unspecified)	none (no result: MT stabilizer, WT yeast gro inh)
CCN(CC)CCN(C(=O)c1c(F)cccc1F)c1nc2cc(C)cc(C)c2s1	WT yeast gro inh 59
Cc1ccc2nc(NC(=S)NC(=O)c3cccs3)sc2c1	Cl transport mod 9.2 (no result: Pf gametocyte)
Cc1cc2cc(CCNC(=O)c3ccc(Br)o3)c(=O)[nH]c2cc1C	WT yeast gro inh 96
Clc1cccc(Cl)c1/C=C/c1nc2ccccc2[nH]1	WT yeast gro inh 81.4 (no result: Pf gametocyte)
O=C(OCc1cc(Cl)ccc1OC(F)F)c1cncc(Br)c1	WT yeast gro inh 60
Cc1nc(CCNC(=O)c2cccs2)cs1	none
Cc1ccc(/C=N\NC(=O)CCc2n[nH]c(=O)[nH]c2=O)o1	none
O=C1[C@H]2[C@@H](c3ccc(F)cc3)N3C(=O)N(c4ccc(Br)cc4)C(=O)[C@@]3(Cc3ccccc3)[C@H]2C(=O)N1C1CCCCC1	none (no result: MT stabilizer, WT yeast gro inh, Cl transport mod, bCat nuc transl)
Cn1c2ccccc2c(=O)c2c(=O)n(-c3ccc(F)cc3)c(-c3cccs3)nc21	none (no result: MT stabilizer, WT yeast gro inh)
Brc1cnc(N2CCCCC2)nc1N1CCOCC1	WT yeast gro inh 59 (no result: Pf gametocyte, Cl transport mod)
O=c1c2ccccc2n(Cc2ccc(F)cc2)c(=O)n1C1CCCC1	WT yeast gro inh 77.3 (no result: bCat nuc transl)
CCOC(=O)N(C)OC(=O)Nc1ccc(Cl)c(Cl)c1	WT yeast gro inh 62 (no result: Pf gametocyte, Cl transport mod)
CC(C)CCNC(=O)CCCOc1cc(=O)n(C)c2ccccc12	WT yeast gro inh 96.5
CCCc1cc(-c2nc(N)ncc2-c2ccc3c(c2)OCCCO3)c(O)cc1OC	WT yeast gro inh 85 (no result: Pf gametocyte)
C=C(C(=O)c1ccccc1)C(C)C(=C)C(=O)c1ccccc1	none
CCN(C(=O)CSC1=Nc2ccccc2C2CC=NN12)C1CCS(=O)(=O)C1 (stereo unspecified)	none (no result: Cl transport mod)
Cc1ccc2nc(Cl)c(/C=N/NC(=O)c3ccccc3O)cc2c1	WT yeast gro inh 62
COc1ccc(-c2csc(NC(=O)CN3C(=O)CCC3=O)n2)cc1	none
COc1ccc(/C=N/NC(=O)c2cccc(Br)c2)cc1Cn1cc(Cl)cn1	MT stabilizer 41 (no result: Pf gametocyte, bCat nuc transl)
CN1/C(=C\C(=O)Nc2cccc(Cl)c2)C(C)(C)c2ccccc21	WT yeast gro inh 77.7
O=c1c(Cc2ccc(F)cc2)c(O)ccn1CCc1ccccn1	none
OCCC1CN(Cc2cccc3nonc23)CCN1C1CCCCC1 (stereo unspecified)	none (no result: Pf gametocyte)
